For experiment [1], the species on record is Mus musculus. Put plainly: (§1) Evaluated for drug-induced inhibition of exploratory activity in mouse. The format is functional. An outline of the steps: (§2)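 Male Swiss-Webster mice (20–30 g) were acclimated for several days and tested in groups of three in an activity meter. Dosing was 10 mg/kg ip immediately before cage entry; controls got water on each test day. Counts from the 18 min starting at 6 min were summed as % reduction vs control. Three groups per compound; one-way ANOVA, Scheffé.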

For experiment [2], the species on record is Rattus norvegicus. Put plainly: Evaluated for induce circling behavior in the rat expressed as rotational behavior (turns/h). The format is functional. The method in brief: (§3)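 Used male Sprague-Dawley rats (200–300 g) with unilateral substantia nigra 6-hydroxydopamine lesions. A single 10 mg/kg sc dose was given to four rats at the start of a 1-h automatic recording. Turns/h were recorded with direction (ipsilateral or contralateral); a mean above 100 counted as substantial circling.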

Experiment [3] is filed under the species Mus musculus. Kind of experiment: Evaluated for analgesic activity and increase in reaction time in mouse by hotplate assay. The format is functional. On the set-up: unit not given beside the values. The method in brief: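 Male Swiss-Webster mice (20–30 g) got 10 mg/kg ip 10 min before a single exposure to a 55 ± 0.5 °C hot plate. End point was jumping or paw licking. Ten mice per drug, plus 10 saline controls each test day; also run after naloxone 5 mg/kg ip pretreatment. Mean latency (s) ± SEM; grouped Student's t test vs control.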

For experiment [4], the species on record is Mus musculus. The experiment is described as §1. The format is functional. Set-up: concentration or dose not given beside the values. The method in brief: as §2
Experiment [5] is filed under the species Canis familiaris. Put plainly: Evaluated for inhibition of pressor response during carotid occlusion in dog at 0.5; IA = inactive. Particulars: Canis lupus familiaris. In kind it is functional, organism-based.
The species entered for experiment [6] is Rattus norvegicus. Kind of experiment: Evaluated for induce circling behavior in the rat expressed as rotational behavior (turns/h); IA = inactive. The format is functional, organism-based. The method in brief:
as §3

For experiment [7], the species on record is Canis familiaris. Kind of experiment: Evaluated for inhibition of pressor response during carotid occlusion in dog. In kind it is functional. To be noted: Canis lupus familiaris. An outline of the steps:
(§4)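 Dogs (8–15 kg) under thiopental sodium 15 mg/kg iv, then barbital sodium 200 mg/kg. Pressor response to bilateral carotid occlusion was monitored at least 1 h per dose. Doses changed by 0.48 log interval once responses returned to control. At least five dogs per compound; value is the calculated amount giving 50% inhibition of the pressor response.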

For experiment [8], the species on record is Felis catus. Kind of experiment: Evaluated for inhibition of pressor response during central sciatic nerve stimulation in cat. In kind it is functional. The method in brief: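 In cats under pentobarbital sodium 30 mg/kg intrathoracic, left femoral arterial pressure was recorded. The central stump of the sectioned right sciatic nerve was stimulated at 4 Hz, 5 ms, supramaximal voltage for 30 s (pressor 30–60 mmHg). Compounds were given iv, followed 1 h, doses stepped by 0.48 log unit; at least six cats. Value is the calculated amount giving 50% pressor inhibition.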

For experiment [9], the species on record is Canis familiaris. Put plainly: Evaluated for inhibition of pressor response during carotid occlusion in dog. In kind it is functional. Particulars: Canis lupus familiaris. An outline of the steps: as §4
The species entered for experiment [10] is Canis familiaris. Kind of experiment: Evaluated for inhibition of pressor response during carotid occlusion in dog; IA = inactive. To be noted: Canis lupus familiaris. In kind it is functional, organism-based. An outline of the steps: as §4
Experiment [11] has as its system Canis familiaris. Kind of experiment: Evaluated for inhibition of pressor response during carotid occlusion in dog at 0.5 mg/kg; IA = inactive. Set-up: dose 0.5 mg/kg. The format is functional, organism-based. Particulars: Canis lupus familiaris.

Active and inactive are the calls of the source. The rule behind the calls is not given here.

For the compound `CNC1CCc2ccccc2C1.Cl` (configuration not stated), the Reduction in experiment [1] is given as 70.2%. The Activity in experiment [2] is 263 turns hr-1; in [3] it was 16.
Regarding `CC(C)NC1Cc2ccccc2C1.Cl`, the Reduction in [4] stood at 2.8%. For the same compound, the results for the Activity in [2] and in experiment [3] were 25 turns hr-1 and 17.8, respectively.
Take `CN(C)C1CCCc2ccccc2C1` (configuration not stated): in experiment [5], the ED50 (in general, the dose at which the effect has come halfway, by size or by number of responders) was “inactive”.
For the compound `CCCN(CCC)C1CCCc2ccccc2C1` (configuration not stated), the result in experiment [6] was inactive.
`CC(C)N(C)C1CCc2ccccc2C1.Cl` (configuration not stated) registered a Reduction in [4] of 79.7%. Moreover, the figures for the Activity in experiment [2] and in [3] were 16 turns hr-1 and 20.6, respectively.
On to `CCCN(CCC)C1CCc2ccccc2C1.Cl` (configuration not stated), for which the ED50 was determined as 0.22 µmol/kg in experiment [7] and 0.09 µmol/kg in experiment [8]. In addition, the Reduction in experiment [4] is given as 76.5%. For the same compound, the Activity came to 734 turns hr-1 in [2] and 29.2 in [3].
Take `CCNC1CCc2ccccc2C1.Cl` (configuration not stated): the 50% effective dose (ED50) turned out to be 2.3 µmol/kg in experiment [8] and 0.52 µmol/kg in experiment [9]. The Reduction in experiment [4] stood at 76.4%. The Activity came out at 508 turns hr-1 in experiment [2] and 29.6 in experiment [3].
Compound `Cl.NC1Cc2ccccc2C1` gave a Reduction in experiment [4] of 76%. Besides, the Activity turned out to be 27 turns hr-1 in [2] and 35.8 in experiment [3].
The corresponding values for `CNC1Cc2ccccc2C1.Cl` are 80.3%, 6 turns hr-1 and 28.6.
`CCCCN(CCCC)C1Cc2ccccc2C1.Cl`: in experiment [4], the Reduction came out at 8.4%. Besides, the results for the Activity in experiment [2] and in [3] were 2 turns hr-1 and 11.7, respectively.
For the compound `CC(C)N(C)C1Cc2ccccc2C1.Cl`, in [4], the Reduction was found to be 64%. In addition, the Activity in experiment [2] stood at 15 turns hr-1; in experiment [3], 29.4.
Compound `Cl.NC1CCc2ccccc2C1` (configuration not stated) had a Reduction in experiment [4] of 55.1%. The Activity in [2] was 104 turns hr-1; in [3], 25.6.
For the compound `CCCNC1Cc2ccccc2C1.Cl`, the Reduction in [4] turned out to be 21.9%. Also, the Activity in experiment [2] worked out at 6 turns hr-1; in experiment [3] it was 15.
`CCCCNC1CCc2ccccc2C1.Cl` (configuration not stated): in experiment [1], the Reduction amounted to 20.7%. Also, the Activity came to 7 turns hr-1 in experiment [2] and 17.6 in experiment [3].
`Br.CCCCN(CCCC)C1CCc2ccccc2C1` (configuration not stated) displayed a Reduction in experiment [4] of 0.8%. In addition, the Activity in experiment [2] was determined as 4 turns hr-1; in experiment [3], 12.
In experiment [8], `CN(C)C1CCc2ccccc2C1.Cl` (configuration not stated) returned an ED50 of 0.16 µmol/kg. In experiment [4], this compound had a Reduction of 88.1%. Also, the ED50 result in experiment [10] was “inactive”. Further, the Activity in experiment [2] was 53 turns hr-1; in experiment [3] it was 24.2.
In experiment [8], `CCCN(CCC)C1Cc2ccccc2C1.Cl` came in with an ED50 of 0.25 µmol/kg. Besides, the Reduction in experiment [4] amounted to 64%. Further, the Activity is 289 turns hr-1 in experiment [2] and 22 in [3].
As to `CCCNC1CCc2ccccc2C1.Cl` (configuration not stated), the ED50 in [7] worked out at 3.38 µmol/kg; in [8] it was 0.9 µmol/kg. This compound registered a Reduction in experiment [4] of 79%. For the same compound, the Activity in experiment [2] turned out to be 804 turns hr-1; in experiment [3] it was 18.9.
Consider `CC(C)NC1CCCc2ccccc2C1` (configuration not stated), for which, in experiment [11], the ED50 result was “inactive”.
Turning to `CC(C)NC1CCc2ccccc2C1.Cl` (configuration not stated), in [3], the Activity is 27.
With `CCNC1Cc2ccccc2C1.Cl`, the Reduction in [4] is recorded as 73.6%. In addition, the results for the Activity in experiment [2] and in experiment [3] were 17 turns hr-1 and 22.1, respectively.
`CCCCNC1Cc2ccccc2C1.Cl` yielded a Reduction in experiment [4] of 7.1%. In addition, the Activity in experiment [2] worked out at 3 turns hr-1; in [3], 17.7.
The compound `CN(C)C1Cc2ccccc2C1.Cl` gave an Activity in [2] of 23 turns hr-1.
On to `CCN(CC)C1Cc2ccccc2C1.Cl`, for which the ED50 in experiment [8] stood at 1.14 µmol/kg. The Reduction in experiment [4] worked out at 50.6%. The results for the Activity in [2] and in experiment [3] were 304 turns hr-1 and 33.9, respectively.
Regarding `NC1CCCc2ccccc2C1` (configuration not stated), the outcome in experiment [6] was inactive.
In experiment [8], `CCN(CC)C1CCc2ccccc2C1.Cl` (configuration not stated) yielded an ED50 of 0.35 µmol/kg. The compound also showed a Reduction in experiment [4] of 73.4%. The Activity was 501 turns hr-1 in experiment [2] and 33.5 in experiment [3].

Values taken from ChEMBL document CHEMBL1121580, “Comparison of biological effects of N-alkylated congeners of beta-phenethylamine derived from 2-aminotetralin, 2-aminoindan, and 6-aminobenzocycloheptene” (1980).
